Assay results taken from ChEMBL document CHEMBL4689842, “EUbOPEN Chemogenomics Library wave 1” (2021).

Test system: HEK-293T
Test: Multiplex assay against HEK293T;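 on Population Tubulin-Different-Phenotype (%): share of the cells with healthy nuclei that show this phenotype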
Format: toxicity, cell-based
Conditions: human
In short: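 Values for tubulin, mitochondrial-mass and membrane-permeability phenotypes are per cents of cells with healthy nuclei. These cells were identified by CellPathfinder machine-learning gating of live cells that had been stained at seeding with Hoechst33342, BioTracker Green Microtubule Cytoskeleton Dye, MitoTracker Red and Annexin V Alexa Fluor 680 and imaged on a CQ1 microscope at 37°C and 5% CO2 after compound addition. The gating first set Hoechst high-intensity objects apart from normal cells, then split normal cells into healthy, pyknosed or fragmented nuclei, and pyknosed cells into mitotic or apoptotic.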

[1] = 12 h, 1 µM, compound concentration 1 uM, replicate 1
[2] = 12 h, 1 µM, compound concentration 1 uM, replicate 2
[3] = 12 h, 10 µM, compound concentration 10 uM, replicate 1
[4] = 12 h, 10 µM, compound concentration 10 uM, replicate 2
[5] = 24 h, 1 µM, compound concentration 1 uM, replicate 1
[6] = 24 h, 1 µM, compound concentration 1 uM, replicate 2
[7] = 24 h, 10 µM, compound concentration 10 uM, replicate 1
[8] = 24 h, 10 µM, compound concentration 10 uM, replicate 2

**Q.** What does the source list for `Cc1ccc(NC(=O)Nc2cc(C(F)(F)F)ccc2F)cc1Nc1ccc2c(c1)NC(=O)/C2=C\c1ccc[nH]1`?
**A.** Population Apoptotic (%) [1]: 13%; Population Fragmented Nuclei (%) [1]: 19%; Population Healthy Nuclei (%) [1]: 28%; Population Hoechst High Intensity Objects (%) [1]: 16%; Population Membrane Permeable-Phenotype (%) [1]: 59%; Population Mitochondria Different-Phenotype (%) [1]: 0%; Population Mitotic Cells (%) [1]: 86%; Population Normal (%) [1]: 83%; Population Pyknosed Nuclei (%) [1]: 51%; Population Tubulin-Different-Phenotype (%) [1]: 28%; Total Cell Count [1]: 644; Population Apoptotic (%) [2]: 2%; Population Fragmented Nuclei (%) [2]: 2%; Population Healthy Nuclei (%) [2]: 83%; Population Hoechst High Intensity Objects (%) [2]: 2%; Population Mitotic Cells (%) [2]: 97%; Population Normal (%) [2]: 97%; Population Pyknosed Nuclei (%) [2]: 13%; Population Tubulin-Different-Phenotype (%) [2]: 50%; Total Cell Count [2]: 1372; Population Apoptotic (%) [3]: 14%; Population Fragmented Nuclei (%) [3]: 10%; Population Healthy Nuclei (%) [3]: 68%; Population Hoechst High Intensity Objects (%) [3]: 6%; Population Membrane Permeable-Phenotype (%) [3]: 1%; Population Mitochondria Different-Phenotype (%) [3]: 3%; Population Mitotic Cells (%) [3]: 85%; Population Normal (%) [3]: 93%; Population Pyknosed Nuclei (%) [3]: 21%; Population Tubulin-Different-Phenotype (%) [3]: 0%; Total Cell Count [3]: 577; Population Apoptotic (%) [4]: 4%; Population Fragmented Nuclei (%) [4]: 7%; Population Healthy Nuclei (%) [4]: 87%; Population Hoechst High Intensity Objects (%) [4]: 2%; Population Mitochondria Different-Phenotype (%) [4]: 5%; Population Mitotic Cells (%) [4]: 95%; Population Normal (%) [4]: 97%; Population Pyknosed Nuclei (%) [4]: 5%; Population Tubulin-Different-Phenotype (%) [4]: 2%; Total Cell Count [4]: 1471; Population Apoptotic (%) [5]: 15%; Population Fragmented Nuclei (%) [5]: 20%; Population Healthy Nuclei (%) [5]: 34%; Population Hoechst High Intensity Objects (%) [5]: 14%; Population Membrane Permeable-Phenotype (%) [5]: 47%; Population Mitochondria Different-Phenotype (%) [5]: 0%; Population Mitotic Cells (%) [5]: 84%; Population Normal (%) [5]: 85%; Population Pyknosed Nuclei (%) [5]: 45%; Population Tubulin-Different-Phenotype (%) [5]: 33%; Total Cell Count [5]: 618; Population Apoptotic (%) [6]: 3%; Population Fragmented Nuclei (%) [6]: 4%; Population Healthy Nuclei (%) [6]: 82%; Population Hoechst High Intensity Objects (%) [6]: 4%; Population Membrane Permeable-Phenotype (%) [6]: 52%; Population Mitotic Cells (%) [6]: 96%; Population Normal (%) [6]: 95%; Population Pyknosed Nuclei (%) [6]: 13%; Population Tubulin-Different-Phenotype (%) [6]: 68%; Total Cell Count [6]: 1297; Population Apoptotic (%) [7]: 14%; Population Fragmented Nuclei (%) [7]: 7%; Population Healthy Nuclei (%) [7]: 82%; Population Hoechst High Intensity Objects (%) [7]: 2%; Population Membrane Permeable-Phenotype (%) [7]: 2%; Population Mitochondria Different-Phenotype (%) [7]: 1%; Population Mitotic Cells (%) [7]: 85%; Population Normal (%) [7]: 97%; Population Pyknosed Nuclei (%) [7]: 10%; Population Tubulin-Different-Phenotype (%) [7]: 1%; Total Cell Count [7]: 682; Population Apoptotic (%) [8]: 0%; Population Fragmented Nuclei (%) [8]: 18%; Population Healthy Nuclei (%) [8]: 79%; Population Hoechst High Intensity Objects (%) [8]: 3%; Population Membrane Permeable-Phenotype (%) [8]: 3%; Population Mitochondria Different-Phenotype (%) [8]: 0%; Population Mitotic Cells (%) [8]: 100%; Population Normal (%) [8]: 96%; Population Pyknosed Nuclei (%) [8]: 2%; Population Tubulin-Different-Phenotype (%) [8]: 2%; Total Cell Count [8]: 2446
